Assay [1] can be described thus: Inhibition of trypsin-like activity of rabbit 26s proteasome beta 2 subunit assessed as hydrolysis of Ac-RLR-amc fluorogenic substrate preincubated for 30 mins followed by substrate addition measured for 30 mins by fluorescence plate reader analysis. Further details: species or system Oryctolagus cuniculus. The essentials:
(§1)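 Purified rabbit-muscle 26S proteasome (final 3 µg/mL) preincubated 30 min with a range of inhibitor concentrations. Slopes expressed as % of mock; IC50 by four-parameter least-squares fit.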

The species named for another assay is Oryctolagus cuniculus. The experiment in a line: Selectivity ratio of IC50 for chymotrypsin-like activity of rabbit 26s proteasome beta 5 subunit to IC50 for trypsin-like activity of rabbit 26s proteasome beta 2 subunit. In a few lines: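 Purified rabbit-muscle 26S proteasome (final 3 µg/mL) preincubated 30 min with a range of inhibitor concentrations. […] Amc release read continuously for 30 min (ex 380/em 460 nm). Slopes expressed as % of mock; IC50 by four-parameter least-squares fit.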

Assay [2] can be described thus: Inhibition of caspase-like activity of rabbit 26s proteasome beta 1 subunit assessed as hydrolysis of Acn-LPnLD-amc fluorogenic substrate preincubated for 30 mins followed by substrate addition measured for 30 mins by fluorescence plate reader analysis. More on the design: species or system Oryctolagus cuniculus. The essentials: as §1
Assay [3] can be described thus: Inhibition of chymotrypsin-like activity of rabbit 26s proteasome beta 5 subunit assessed as hydrolysis of Suc-LLVY-amc fluorogenic substrate preincubated for 30 mins followed by substrate addition measured for 30 mins by fluorescence plate reader analysis. Further details: species or system Oryctolagus cuniculus. The essentials: as §1
The target in assay [4] is T1, Proteasome Macropain subunit MB1 (Homo sapiens, UniProt P28074).
T1 sequence (P28074 whole entry): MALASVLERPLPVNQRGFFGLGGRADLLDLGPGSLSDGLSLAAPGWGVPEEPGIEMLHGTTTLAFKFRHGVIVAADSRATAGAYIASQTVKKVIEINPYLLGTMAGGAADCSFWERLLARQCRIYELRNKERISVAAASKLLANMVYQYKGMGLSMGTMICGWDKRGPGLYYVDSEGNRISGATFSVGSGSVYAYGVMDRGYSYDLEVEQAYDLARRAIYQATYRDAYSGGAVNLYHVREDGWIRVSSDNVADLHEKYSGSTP
The experiment in a line: Inhibition of chymotrypsin-like activity of proteasome in human NCI-H929 cells after 6 hrs by proteasomeGlo assay. Format: cell-based. The essentials: (§2)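 Cells then pelleted, resuspended in PBS and mixed with site-specific luminogenic substrates in lysis/assay buffer. Mixing 3 min, then 17 min in the dark before luminescence, triplicate per substrate/point. Activity as % of mock; IC50 from a four-parameter nonlinear fit.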

Assay [5] deals with Proteasome Macropain subunit (Homo sapiens) (UniProt P49721). The experiment in a line: Selectivity ratio of IC50 for trypsin-like activity of proteasome in human RPMI-8226 cells to IC50 for trypsin-like activity of proteasome in human NCI-H929 cells. Format: cell-based.
Sequence of Proteasome Macropain subunit (Homo sapiens) (P49721 whole entry): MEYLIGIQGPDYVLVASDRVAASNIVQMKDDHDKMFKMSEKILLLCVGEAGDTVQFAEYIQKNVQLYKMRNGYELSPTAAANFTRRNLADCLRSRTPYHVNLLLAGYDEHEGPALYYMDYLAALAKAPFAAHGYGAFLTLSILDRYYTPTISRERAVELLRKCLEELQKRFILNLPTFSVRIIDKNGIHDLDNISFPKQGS
In assay [6] the target is T1, Proteasome Macropain subunit MB1. The assay can be described thus: Inhibition of chymotrypsin-like activity of proteasome in human RPMI-8226 cells after 6 hrs by proteasomeGlo assay. Format: cell-based. In a few lines:
as §2

Assay [7] can be described thus: Inhibition of chymotrypsin-like activity of yeast 20s proteasome beta 5 subunit assessed as hydrolysis of Suc-LLVY-amc fluorogenic substrate after 15 mins by fluorescence spectrophotometry. More on the design: species or system Saccharomyces cerevisiae.
Another assay deals with NCI-H929. The assay can be described thus: Inhibition of cathepsin in human NCI-H929 cells assessed as hydrolysis of Z-FR-amc fluorogenic substrate after 6 hrs. Format: cell-based. The essentials: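 NCI-H929 cells treated 6 h, washed and permeabilized on ice with 0.05% digitonin in Tris pH 7.5 sucrose buffer. Cytosol removed by centrifugation, then the pellet lysed in Bis-Tris pH 5.5/CHAPS buffer. Protein-normalized extract added to 40 µM Z-FR-amc in phosphate pH 6.0, EDTA, DTT. Fluorescence read continuously for 30 min; rate from slopes.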

Active and inactive are the calls of the source. The calls are words filed in the database; no cut-off is given here.

The IC50 is the concentration at which inhibition is half-maximal.

For the compound `Cc1c(O)cccc1C(=O)N[C@H](C(=O)N[C@@H](CO)C(=O)N[C@@H](CCCNC(=N)N)C(=O)[C@@]1(C)CO1)C(C)C`, the IC50 in assay [1] is 300 nM; in [2] it was 80 µM; in assay [3] it was 80 µM; in assay [4], > 30 µM; in assay [6] it was > 30 µM. Moreover, the Ratio IC50 was found to be 267 in the assay filed under Oryctolagus cuniculus and 25 in [5].
Consider `Cc1c(O)cccc1C(=O)N[C@H](C(=O)N[C@@H](CO)C(=O)N[C@H](/C=C/S(C)(=O)=O)Cc1ccc(CN)cc1)C(C)C`, for which the IC50 was determined as 19.3 µM in assay [7] and 21 µM in [2]. Also, the inhibition result in the assay with NCI-H929 is “inactive”.

The values above are taken from ChEMBL document CHEMBL2321678, “Incorporation of non-natural amino acids improves cell permeability and potency of specific inhibitors of proteasome trypsin-like sites” (J Med Chem, 2013).
